In ChEMBL document CHEMBL1130202, “Biologically active heteroarotinoids exhibiting anticancer activity and decreased toxicity” (J Med Chem, 1997):
Calls of active or inactive are those of the source. The calls are words filed in the database; no cut-off is given here.

Columns and labels:
Mus musculus [1] = species: Mus musculus; experiment: Effect of compound on serum triglycerides levels in mice at high dose on day 29; format: functional
How it was run: (§1)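 Male B6D2F1 mice dosed daily by oral gavage in corn oil at low, mid 1, mid 2 or high dose. Blood sampled on set days (8, 29, 36, 65) for clinical chemistry, serum alkaline phosphatase and triglycerides. Group mean ± SD reported as % relative to vehicle 1; significance p < 0.05 versus corn oil vehicle.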

Mus musculus [2] = species: Mus musculus; experiment: Approximate day to 10% weight loss in mice at low dose; format: functional
How it was run: (§2)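 Male B6D2F1 mice dosed daily by gavage in corn oil; body weights followed to termination (day 65, or day 25 for TTNPB 0.01/0.05 mg/kg/day groups) and compared with the matching vehicle group. Value is approximate day of onset of 10% body weight reduction versus vehicle.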

Mus musculus [3] = species: Mus musculus; experiment: Calculated 30-day maximally tolerated dose based on 10% weight loss in mice at high dose; format: functional
Mus musculus [4] = species: Mus musculus; experiment: Effect of compound on serum triglycerides levels in mice at mid dose 2 on day 29; format: functional
How it was run: (§3)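 Male B6D2F1 mice were gavaged daily with compound in corn oil at low, mid 1, mid 2 or high dose. Serum triglycerides and circulating white blood cells were measured on the stated day (8, 29, 36, 65). Values are group mean ± SD expressed as % relative to corn-oil vehicle, with significance at p ≤ 0.05.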

Mus musculus [5] = species: Mus musculus; experiment: Total dose of 10% weight loss in mice at high dose; format: functional
Mus musculus [6] = species: Mus musculus; experiment: Effect of compound on Spleen to body weight ratios in mice at mid dose 1 on day 65; format: functional
How it was run: (§4)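 Male B6D2F1 mice dosed daily by gavage with compound in corn oil; vehicle 1 (corn oil) controls run to termination on day 65. Low, mid 1, mid 2 and high dose groups, with dosage increases partway through the study. Organ-to-body weight ratios (×1000) taken at necropsy on day 65, reported as mean ± SD for 4 to 8 animals and as % difference from vehicle.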

Mus musculus [7] = species: Mus musculus; experiment: Total dose of 10% weight loss in mice at mid dose 1; format: functional
Mus musculus [8] = species: Mus musculus; experiment: Approximate day to 10% weight loss in mice at mid dose 2; format: functional; how it was run: as §2
Mus musculus [9] = species: Mus musculus; experiment: Total dose of 10% weight loss in mice at mid dose 2; format: functional
Mus musculus [10] = species: Mus musculus; experiment: Effect of compound on Spleen to body weight ratios in mice at low dose on day 65; format: functional; how it was run: as §4
Mus musculus [11] = species: Mus musculus; experiment: Effect of compound on right testicle to body weight ratios in mice at low dose on day 65; format: functional; how it was run: as §4
CC-B = experiment: Relative transcriptional activation activity relative to t-RA; format: functional, Homo sapiens
How it was run: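 CC-B reporter cells (CC-1 cervical line carrying a CAT gene under a RARE with a tk promoter) were seeded at 4×10^5 cells/well in MEM with nonessential amino acids, pyruvate and 10% FBS, the serum lots having negligible t-RA by HPLC. Triplicate cultures were screened at 10^-6 M with 0.1% DMSO final. After 48 h, CAT activity ([3H]acetyl-CoA) per mg protein was taken as treated/control and expressed relative to t-RA. Average of three experiments.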

Mus musculus [12] = species: Mus musculus; experiment: Effect of compound on serum Alkaline phosphatase levels in mice at low dose on day 65; format: functional; how it was run: as §1
Mus musculus [13] = species: Mus musculus; experiment: Avoiding pressure on limbs in mice at mid dose 2 with Hypervitaminosis; 0/16; format: functional, organism-based; conditions: Limb
Mus musculus [14] = species: Mus musculus; experiment: Approximate day to 10% weight loss in mice at mid dose 1; format: functional; how it was run: as §2
Mus musculus [15] = species: Mus musculus; experiment: Effect of compound on adrenal to body weight ratios in mice at high dose on day 65; format: functional; how it was run: as §4
Mus musculus [16] = species: Mus musculus; experiment: Approximate day to 10% weight loss in mice at high dose; format: functional; how it was run: as §2
Mus musculus [17] = species: Mus musculus; experiment: Effect of compound on right testicle to body weight ratios in mice at mid dose 2 on day 65; format: functional; how it was run: as §4
Mus musculus [18] = species: Mus musculus; experiment: Effect of compound on serum Alkaline phosphatase levels in mice at mid dose 2 on day 65; format: functional; how it was run: as §1
Mus musculus [19] = species: Mus musculus; experiment: Average number of fractures per mouse at mid dose 2
Mus musculus [20] = species: Mus musculus; experiment: Effect of compound on serum triglycerides levels in mice at low dose on day 29; format: functional; how it was run: as §1
Mus musculus [21] = species: Mus musculus; experiment: Effect of compound on serum Alkaline phosphatase levels in mice at high dose on day 36; format: functional; how it was run: as §1
Mus musculus [22] = species: Mus musculus; experiment: Effect of compound on adrenal to body weight ratios in mice at mid dose 2 on day 65; format: functional; how it was run: as §4
Mus musculus [23] = species: Mus musculus; experiment: Calculated 30-day maximally tolerated dose based on 10% weight loss in mice at low dose; format: functional
Mus musculus [24] = species: Mus musculus; experiment: Average number of fractures per mouse at high dose
Mus musculus [25] = species: Mus musculus; experiment: Effect of compound on adrenal to body weight ratios in mice at mid dose 1 on day 65; format: functional; how it was run: as §4
Mus musculus [26] = species: Mus musculus; experiment: Effect of compound on thymus to body weight ratios in mice at mid dose 2 on day 65; format: functional
How it was run: (§5)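 Male B6D2F1 mice were dosed daily by gavage in corn oil, with TTNPB given at 0.1–0.8 or 0.01/0.05 mg/kg/day. Thymus-to-body weight ratio (×1000) was taken at necropsy on day 65 against vehicle 1, or on day 25 for the 0.01/0.05 groups against vehicle 2. Mean ± SD of 4–8 animals, reported as % difference from vehicle.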

Mus musculus [27] = species: Mus musculus; experiment: Effect of compound on Spleen to body weight ratios in mice at mid dose 2 on day 65; format: functional; how it was run: as §4
Mus musculus [28] = species: Mus musculus; experiment: Effect of compound on right testicle to body weight ratios in mice at mid dose 1 on day 65; format: functional; how it was run: as §4
Mus musculus [29] = species: Mus musculus; experiment: Avoiding pressure on limbs in mice at low dose with Hypervitaminosis; 0/16; format: functional, organism-based; conditions: Limb
Mus musculus [30] = species: Mus musculus; experiment: Effect of compound on adrenal to body weight ratios in mice at low dose on day 65; format: functional; how it was run: as §4
Mus musculus [31] = species: Mus musculus; experiment: Average number of fractures per mouse at low dose
Mus musculus [32] = species: Mus musculus; experiment: Effect of compound on serum triglycerides levels in mice at low dose on day 36; format: functional; how it was run: as §1
Mus musculus [33] = species: Mus musculus; experiment: Effect of compound on serum triglycerides levels in mice at mid dose 1 on day 29; format: functional; how it was run: as §3
Mus musculus [34] = species: Mus musculus; experiment: Average number of fractures per mouse at mid dose 1
Mus musculus [35] = species: Mus musculus; experiment: Calculated 30-day maximally tolerated dose based on 10% weight loss in mice at mid dose 1; format: functional
Mus musculus [36] = species: Mus musculus; experiment: Effect of compound on thymus to body weight ratios in mice at low dose on day 65; format: functional; how it was run: as §5
Mus musculus [37] = species: Mus musculus; experiment: Effect of compound on thymus to body weight ratios in mice at high dose on day 65; format: functional; how it was run: as §5
Mus musculus [38] = species: Mus musculus; experiment: Calculated 30-day maximally tolerated dose based on 10% weight loss in mice at mid dose 2; format: functional
Mus musculus [39] = species: Mus musculus; experiment: Effect of compound on thymus to body weight ratios in mice at mid dose 1 on day 65; format: functional; how it was run: as §5
Mus musculus [40] = species: Mus musculus; experiment: Effect of compound on serum Alkaline phosphatase levels in mice at low dose on day 29; format: functional; how it was run: as §1
Mus musculus [41] = species: Mus musculus; experiment: Total dose of 10% weight loss in mice at low dose; format: functional

Molecule CC(/C=C/C=C(\C)c1ccc2c(c1)C(C)(C)CCO2)=C\C(=O)O has an Activity (Mus musculus [1]) of 208.2, an Activity (Mus musculus [2]) greater than 65 and a Max tolerated dose (Mus musculus [3]) of 31.8 mg/kg. It also gave an Activity (Mus musculus [4]) of 159.3, a Dose (Mus musculus [5]) of 952.8 mg/kg and an Activity (Mus musculus [6]) of 2.5. It also gave a Dose (Mus musculus [7]) greater than 414.2 mg/kg, an Activity (Mus musculus [8]) of 61 and a Dose (Mus musculus [9]) of 732.4 mg/kg. For the same molecule, the Activity (Mus musculus [10]) was 2.3, the Activity (Mus musculus [11]) was 3.2 and the Relative activity (CC-B) was 50. The Activity (Mus musculus [12]) was 115.7, the Activity (Mus musculus [13]) was “inactive” and the Activity (Mus musculus [14]) was greater than 65. It also gave an Activity (Mus musculus [15]) of 0.4, an Activity (Mus musculus [16]) of 53 and an Activity (Mus musculus [17]) of 3.3. It also gave an Activity (Mus musculus [18]) of 136.8, an Activity (Mus musculus [19]) of 0.6 and an Activity (Mus musculus [20]) of 179.4. It also gave an Activity (Mus musculus [21]) of 91.9, an Activity (Mus musculus [22]) of 0.3 and a Max tolerated dose (Mus musculus [23]) greater than 6.9 mg/kg. It also gave an Activity (Mus musculus [24]) of 1, an Activity (Mus musculus [25]) of 0.3 and an Activity (Mus musculus [26]) of 1.5. For the same molecule, the Activity (Mus musculus [27]) was 2.7, the Activity (Mus musculus [28]) was 2.9 and the Activity (Mus musculus [29]) was “inactive”. For the same molecule, the Activity (Mus musculus [30]) was 0.3, the Activity (Mus musculus [31]) was 0 and the Activity (Mus musculus [32]) was 187.1. It also gave an Activity (Mus musculus [33]) of 167.3, an Activity (Mus musculus [34]) of 0 and a Max tolerated dose (Mus musculus [35]) greater than 13.8 mg/kg. For the same molecule, the Activity (Mus musculus [36]) was 1.6, the Activity (Mus musculus [37]) was 1.3 and the Max tolerated dose (Mus musculus [38]) was 24.4 mg/kg. It also gave an Activity (Mus musculus [39]) of 1.6, an Activity (Mus musculus [40]) of 96.8 and a Dose (Mus musculus [41]) greater than 207.1 mg/kg.
